One data set relates to U-937. Description: Cytotoxicity against human U937 cells after 72 hrs by MTT assay. Conditions: u-937, 72 h. In kind it is cell-based. An outline of the steps: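 Exponentially growing U-937 at 1 × 10^5 cells/mL in RPMI-1640 with 10% FBS were exposed to 200, 50, 12.5 and 3.125 µg/mL for 72 h at 37 °C, 5% CO2. MTT for 3 h, stopped with isopropanol/SDS, formazan read at 570 nm, blank-corrected. LC50 by Probit from % viability against untreated cells. Triplicate, at least two independent experiments.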

A further data set has as its system Trypanosoma cruzi. Briefly: Antitrypanosomal activity against Trypanosoma cruzi Tulahuen intracellular amastigote harboring LacZ infected in human U937 cells after 72 hrs by CPRG/Nonidet reagent based spectrophotometric method. The settings on record: U-937, 72 h. Format: functional, cell-based. Put shortly: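 U-937 cells at 2.5 × 10^5 cells/mL in RPMI-1640 with 10% serum and 0.1 µg/mL PMA were infected with β-galactosidase-transfected Tulahuen epimastigotes at 5 parasites per cell. Infected cells were exposed to 50, 12.5, 3.125 and 0.78 µg/mL for 72 h. CPRG (100 uM) and 0.1% Nonidet P-40 were added for 3 h, read at 570 nm. EC50 by Probit. Triplicate, at least two experiments; benznidazole as reference.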

In data set [1] the test system is Cryptococcus neoformans. Description: Growth inhibition of Cryptococcus neoformans ATCC 32264 at 31.25 ug/ml incubated for 48 hrs under dark condition by broth microdilution method relative to control. Format: functional. The settings on record: ATCC 32264, 48 h, read-out: GI. Put shortly:
(§1)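 CLSI M27-A3 broth microdilution in RPMI-1640, DMSO ≤1%. Inoculum 1-5 × 10^3 CFU/mL. Incubated 48 h at 30 °C, dark. % inhibition = 100 − (OD405 test − sterility control)/(OD405 growth control − sterility control), with growth and sterility control wells. Triplicate.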

For data set [2], the system named is Cryptococcus neoformans. Briefly: Growth inhibition of Cryptococcus neoformans ATCC 32264 at 3.4 ug/ml incubated for 48 hrs under dark condition by broth microdilution method relative to control. Format: functional. The settings on record: ATCC 32264, 48 h, read-out: GI.
The subject of data set [3] is Cryptococcus neoformans. Description: Growth inhibition of Cryptococcus neoformans ATCC 32264 at 7.8 ug/ml incubated for 48 hrs under dark condition by broth microdilution method relative to control. The settings on record: ATCC 32264, 48 h, read-out: GI. In kind it is functional. Put shortly:
as §1

The test system of data set [4] is Cryptococcus neoformans. Description: Growth inhibition of Cryptococcus neoformans ATCC 32264 at 250 ug/ml incubated for 48 hrs under dark condition by broth microdilution method relative to control. In kind it is functional. The settings on record: ATCC 32264, 48 h, read-out: GI. An outline of the steps:
as §1

Data set [5] deals with Cryptococcus neoformans. Description: Growth inhibition of Cryptococcus neoformans ATCC 32264 at 15.62 ug/ml incubated for 48 hrs under dark condition by broth microdilution method relative to control. Format: functional. Conditions: ATCC 32264, 48 h, read-out: GI. An outline of the steps:
as §1

For data set [6], the system named is Cryptococcus neoformans. Description: Growth inhibition of Cryptococcus neoformans ATCC 32264 at 125 ug/ml incubated for 48 hrs under dark condition by broth microdilution method relative to control. Format: functional. Conditions: ATCC 32264, 48 h, read-out: GI. An outline of the steps: as §1
Data set [7] relates to Cryptococcus neoformans. Description: Growth inhibition of Cryptococcus neoformans ATCC 32264 at 62.5 ug/ml incubated for 48 hrs under dark condition by broth microdilution method relative to control. In kind it is functional. The settings on record: ATCC 32264, 48 h, read-out: GI. An outline of the steps:
as §1

The test system of the next data set is Plasmodium falciparum. Description: Antiplasmodial activity against chloroquine-sensitive Plasmodium falciparum 3D7 assessed as reduction in parasitic LDH activity after 48 hrs by Malstat reagent based […] method. Format: functional. Conditions: 3D7, 48 h. Put shortly: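 Unsynchronized P. falciparum 3D7 at 0.5% parasitemia and 1% hematocrit in RPMI with 3% Albumax II. Exposed to 100, 25, 6.25 and 1.56 µg/mL for 48 h at 37 °C under 90% N2/5% CO2/5% O2. After three freeze-thaw cycles, LDH measured with Malstat and NBT/PES, 1 h in the dark, read at 650 nm. IC50 by Probit; triplicate, ≥2 experiments.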

≈ marks a conversion by molar mass, not a printed value.

On to `O=C(Cn1ccnc1[N+](=O)[O-])NCc1ccccc1` [BENZNIDAZOLE], for which the median lethal concentration (LC50) with U-937 was determined as 180 mg/L (≈ 692 µM). In the data set with Trypanosoma cruzi, the response was half-maximal at 10.7 mg/L (≈ 41.1 µM) (EC50).
For `C[C@@H]1[C@H](O)[C@@H](C)/C=C/C=C/C=C/C=C/C=C/C=C/C=C/[C@H](O[C@@H]2O[C@H](C)[C@@H](O)[C@H](N)[C@@H]2O)C[C@@H]2O[C@](O)(C[C@@H](O)C[C@@H](O)[C@H](O)CC[C@@H](O)C[C@@H](O)CC(=O)O[C@H]1C)C[C@H](O)[C@H]2C(=O)O` [AMPHOTERICIN B], the inhibition of growth at 31.25 µg/mL in the data set on Cryptococcus neoformans [1] amounted to 100%. Also, the median lethal concentration (LC50) in the data set on U-937 stood at 36 mg/L (≈ 39 µM). In the data set on Cryptococcus neoformans [2], the inhibition of growth at 3.4 µg/mL was found to be 100%. In the data set with Cryptococcus neoformans [3], the inhibition of growth at 7.8 µg/mL came out at 100%. For the same molecule, the inhibition of growth at 250 µg/mL in the data set on Cryptococcus neoformans [4] worked out at 100%. The inhibition of growth at 15.62 µg/mL in the data set with Cryptococcus neoformans [5] turned out to be 100%. Moreover, the inhibition of growth at 125 µg/mL in the data set with Cryptococcus neoformans [6] was 100%. The inhibition of growth at 62.5 µg/mL in the data set on Cryptococcus neoformans [7] is 100%.
Regarding `CCN(CC)CCCC(C)Nc1ccnc2cc(Cl)ccc12.O=P(O)(O)O.O=P(O)(O)O` (stereo unspecified) [CHLOROQUINE PHOSPHATE], in the data set with Plasmodium falciparum, the EC50 came out at 18.9 mg/L.

For the origin of these results see ChEMBL document CHEMBL4038284, “Synthesis of novel quinoline-based 4,5-dihydro-1H-pyrazoles as potential anticancer, antifungal, antibacterial and antiprotozoal agents” (Eur J Med Chem, 2017).
